# High-throughput results as filed in PubChem BioAssay.
# Shown are actives, neighbours in structure and some others; about 2% of the full set was active somewhere.
# CTSL1 counter = blocks F. hepatica cathepsin L1 in PFM18AAP counter-screen; inhibition, % at 5.96 µM; recombinant F. hepatica cathepsin L1, Z-Leu-Arg-MCA fluorescence; 300,000 compounds, 0.49% hits;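 active = inhibition above the mean of all tested compounds plus 3 SD, set per screening campaign, cut at about 17% in these data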;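 note: 0% = plate median of test compound wells and 100% = 1 µM Z-Phe-Ala-diazomethylketone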
# PP5 inh = blocks human protein phosphatase 5 activity | purified PP5c, OMFP substrate fluorescence | 320,000 compounds, 0.18% hits | P53041 | AID 1987 | inhibition, % at 6.7 µM;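 active = inhibition above the campaign's mean inhibition across all tested compounds plus 3 SD, cut at about 9.5% in these data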;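 note: 0% = DMSO only and 100% = 100 µM cantharidin control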
# PAD4 FP inh = inhibitors of human PAD4; recombinant PAD4, RCA probe fluorescence polarization; inhibition, % at 6.36 µM; 330,000 compounds, 0.41% hits;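 active = percent inhibition above a cutoff equal to the mean of all tested compounds plus 3 SD, cut at about 15% in these data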;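 note: 0% = PAD4 with RCA probe and DMSO and 100% = probe without PAD4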
# UCH37 inh = inhibitors of human deubiquitinating enzyme UCH37; purified proteasome/UCH37, Ub-AMC cleavage fluorescence; Q9Y5K5; AID 588478; inhibition, % (no concentration beside the values); 330,000 compounds, 0.33% hits;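 active = mean inhibition over replicate wells above about 20%, limit read from the data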;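 note: 0% = compound-free wells with enzyme and 100% = wells lacking proteasome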
# Target sequence (Q9Y5K5 whole entry, looked up): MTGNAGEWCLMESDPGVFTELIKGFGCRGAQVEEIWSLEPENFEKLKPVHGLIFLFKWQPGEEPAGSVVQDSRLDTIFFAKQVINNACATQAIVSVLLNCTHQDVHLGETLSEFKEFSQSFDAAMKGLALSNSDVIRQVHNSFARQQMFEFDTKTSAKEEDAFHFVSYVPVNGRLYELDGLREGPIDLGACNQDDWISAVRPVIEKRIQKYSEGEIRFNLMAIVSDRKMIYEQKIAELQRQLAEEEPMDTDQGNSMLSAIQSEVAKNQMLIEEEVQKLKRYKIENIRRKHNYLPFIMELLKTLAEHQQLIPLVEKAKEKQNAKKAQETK
#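 Material: human UCH37 enzyme supplied as purified proteasome complex. Measure: % inhibition of Ub-AMC cleavage fluorescence. Medium: pH 7.4 Tris-HCl (50 mM) with ovalbumin, ATP-MgCl2, DTT. Times: 30 min preincubation with enzyme, 25 min cleavage at room temperature. Detection: AMC fluorescence intensity at 355/460 nm.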
# GSTO1 inh = blocks human GSTO1 in RBBP9 counter-screen; P78417; recombinant GSTO1, activity-based probe fluorescence polarization; inhibition, % at 5.96 µM; 300,000 compounds, 1.1% hits; AID 1974;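 active = inhibition above the campaign mean inhibition plus 3 SD, cut at about 35% in these data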;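 note: 0% = GSTO1-1 with DMSO and 100% = wells lacking GSTO1-1 enzyme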
# Target sequence (P78417 whole entry, looked up): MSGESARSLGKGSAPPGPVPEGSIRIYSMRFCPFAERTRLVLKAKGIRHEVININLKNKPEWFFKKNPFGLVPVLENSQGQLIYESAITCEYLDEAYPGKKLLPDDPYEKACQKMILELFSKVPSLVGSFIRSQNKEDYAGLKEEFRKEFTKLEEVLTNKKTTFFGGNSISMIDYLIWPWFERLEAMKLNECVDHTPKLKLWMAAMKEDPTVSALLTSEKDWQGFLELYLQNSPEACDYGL
# Apaf1 inhib = blocks human Apaf-1 apoptosome activity; 330,000 compounds, 0.71% hits; O14727; inhibition, % at 20 µM; reconstituted apoptosome caspase-3 activity, DEVD-Rh110 fluorescence; active = inhibition of at least 40% at 20 µM;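 note: plate controls were DMSO wells for no effect and DEVD-CHO caspase inhibitor wells for full effect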
#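 Material: biochemical Apaf-1 apoptosome reconstitution. Medium: Hepes buffer, pH 7.5. Also added: cytochrome c activation, bis-DEVD rhodamine 110 substrate. Timing: 30 min compound preincubation, 50 min activation, room temperature. Measured by: rhodamine 110 fluorescence at Ex 480/Em 540 nm.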
# * marks the source's active call; other numbers are inactive results; · = no result shown; ! = repeats disagree.
SMILES,CTSL1 counter,PP5 inh,PAD4 FP inh,UCH37 inh,GSTO1 inh,Apaf1 inhib
O=C(O[C@@H]1Cc2c(O)cc(O)cc2O[C@@H]1c1cc(O)c(O)c(O)c1)c1cc(O)c(O)c(O)c1,·,·,·,·,·,-6
CC(=O)CSc1nc2c(c(=O)[nH]c(=O)n2C)n1Cc1cccc(Br)c1,35*,1,1,3,4,-2
COc1cccc2c(=O)c3c([nH]c12)OC(C)(C)C3,-2,3,4,2,2,-29
COc1cc(/C=C2/C(=O)NN(c3ccc(Cl)c(Cl)c3)C2=O)cc([N+](=O)[O-])c1O,1,2,-5,22*,17,·
COC(=O)c1ccc(C=NN2CCN(c3ccccc3)CC2)cc1,·,·,·,2,·,·
COc1cc(C(=O)NCC(=O)NN=Cc2c(C)[nH]c3ccccc23)cc(OC)c1OC,·,·,·,7,·,·
CC(C)(C)OC(=O)N1CC=C2C(C#N)=C(N)C(C#N)(C#N)[C@H](c3cccnc3)[C@H]2C1,8,-1,-1,-77,4,-3
COc1ccc(C(=O)N/C(=C\c2ccc(Cl)cc2)C(=O)NCC2CCCO2)cc1 (configuration not stated),17*,1,-3,3,4,13
Brc1cc2c(cc1Br)OCCOCCOCCO2,0,0,6,5,37*,-1
Cc1cccn2c(=O)c(/C=C(\C#N)C(=O)NC3CCS(=O)(=O)C3)c(N3CCC(C)CC3)nc12 (configuration not stated),17*,3,3,-4,1,-14
O=C(O)C1C2CCC(O2)C1C(=O)Nc1ccc(O)cc1 (configuration not stated),4,43*,7,0,12,13
CC1(C)Cc2ccccc2C(=O)N1,0,0,-2,26*,-2,-5
CC(=O)c1cc2c(O)c(O)ccc2o1,-1,1,-2,1,37*,5
CC(C=NNC(=O)c1ccc(CN2c3cccc4cccc(c34)S2(=O)=O)cc1)c1ccccc1 (configuration not stated),·,·,·,-91,·,·
CC(=NNC(=O)C1CCCC1)c1ccc(Cl)cc1,·,·,·,9,·,·
COc1ccc(CN=C(C)c2c(C(F)(F)F)[nH]n(-c3nc4ccccc4s3)c2=O)cc1,18*,1,-5,3,-1,12
CC1(C)CC2(CC(c3ccccc3F)c3ccc(O)c(O)c3O2)NC(=S)N1 (configuration not stated),-2,1,-2,0,44*,5
NC(=NOC(=O)Cc1ccccc1)c1ccc([N+](=O)[O-])cc1,·,·,·,5,·,·
CN(C)c1nc(NCc2ccccc2)nc(NN=Cc2ccc(Br)cc2)n1,·,·,·,6,·,·
OC(CN1CCN(Cc2ccc3c(c2)OCO3)CC1)c1c[nH]c2ccccc12 (configuration not stated),·,·,·,·,·,-2
CNC(=S)NN=Cc1cc(Br)c(OCc2ccncc2)c(OC)c1,·,·,·,1,·,·
Fc1ccc(NN=Cc2ccncc2)c(F)c1,·,·,·,5,·,·
COC(=O)CCCC1=CC2=CC(=O)C(C)(OC(=O)c3cccs3)C(=O)C2=CO1 (configuration not stated),-2,4,7,·,39*,11
O=C(NN=C1CC2C=CCC12)c1ccco1 (configuration not stated),·,·,·,1,·,·
S=c1[nH]nc(-c2cc(-c3ccccc3)n[nH]2)n1/N=C/c1c(Cl)cccc1Cl,4,9.6*,3,·,33,18
SMILES,CTSL1 counter,PP5 inh,PAD4 FP inh,UCH37 inh,GSTO1 inh,Apaf1 inhib
O=C1CSC(c2cccc([N+](=O)[O-])c2)N1c1c(F)cccc1F (configuration not stated),20*,2,2,2,-4,5
N#Cc1c(N)nc2c3c(sc(=N)c2c1N)NC(=O)CC3c1c(F)cccc1Cl (configuration not stated),4,1,2,·,35*,21
CC(NC(=O)Nc1ccccn1)N1C(=O)C2C3C=CC(C3)C2C1=O (configuration not stated),6,3,-2,23*,6,3
CCOC(=O)C(C)(C)N(Cc1ccc(Cl)cc1)S(=O)(=O)c1ccc(Cl)c([N+](=O)[O-])c1,-4,4,1,7,65*,9
COc1ccc(NC(=O)c2cc3cccc(OC)c3oc2=Nc2ccc(C(=O)O)cc2)cc1OC,·,·,·,24*,·,·
CCOC(=O)[C@@H]1[C@H]2COc3ccc(Br)cc3[C@@H]2N2C(=O)N(c3ccc(F)cc3)C(=O)[C@@]12C,·,·,-7,20*,·,22
O=C(NCS(=O)(=O)c1ccccc1)c1ccccc1,30*,0,-2,3,15,6
O=c1[nH]c(/C=C\c2cccs2)nc(O)c1[N+](=O)[O-],8,2,-4,21*,3,4
C(=NNc1ncnc2sc3c(c12)CCC3)c1ccncc1,·,·,·,16,·,·
N#Cc1c(N=Cc2cccs2)sc2c1CCCCC2,·,·,·,7,·,·
CCc1onc(C)c1C(=O)Nc1ccc2c(c1)OCO2,19*,-1,2,4,12,-5
CC(C)c1ccc(C=NNC(=O)c2ccc(-n3cnnn3)cc2)cc1,·,·,·,-1,·,·
CC(C)(C)c1ccc(OCCCNC2CCCC2)cc1,-2,1,-3,3,6,11
Cc1cc(C)cc(NC(=O)C2C3C=CC4(O3)C2C(=O)N(CCN2CCCCC2)C4C(=O)NC2CCCCC2)c1 (configuration not stated),19*,0,4,1,-1,0
CC(=NOC(=O)c1ccc(F)cc1)c1sc(-c2ccc(Cl)cc2)nc1C,·,·,·,-119,·,·
O=C1CSC(=S)N1N=Cc1c(F)cccc1F,·,·,·,6,·,·
Cc1ccc(CCNC(=O)Cn2ncc3c([nH]c4ccccc43)c2=O)cc1,9,1,0,1,13,6
CCOC(=O)/C(=C/C1=CC(=C/N(C)C)/C(=O)O1)C(C)=O,4,1,-4,22*,5,-3
CN(CC(=O)Nc1ccc(F)cc1)C(=O)COC(=O)CNC(=O)c1ccc(Cl)cc1Cl,21*,-1,2,0,4,0
O=C(COC(=O)c1cc2ccccc2oc1=O)Nc1ccc(F)cc1F,31*,2,-6,-9,-10,-17
COc1cccc(C(=O)Nc2nc(-c3ccc(S(=O)(=O)N4CCOCC4)cc3)cs2)c1,-2,5,-1,-4,-10,13
O=C(O)[C@H](Cc1ccccc1)NC(=O)N1CCN(c2ccccc2)CC1,17*,1,0,3,11,2
COC(=O)CCCC1=CC2=CC(=O)C(C)(OC(=O)c3ccc(Cl)nc3)C(=O)C2=CO1 (configuration not stated),-4,4,5,·,35*,-2
O=C(NNC(=O)c1cc(Cl)ccc1O)c1cccc(S(=O)(=O)N2CCOCC2)c1,3,0,-2,-1,37*,8
CC(=NNC(=O)COc1ccc(C#N)cc1)c1ccc(N2CCOCC2)cc1,·,·,·,-8,·,·
O=C(CN1C(=O)S/C(=C\c2cccs2)C1=O)Nc1ccc(C(=O)O)c(O)c1,6,1,7,13,12,·
Cc1cc(C)n(-c2ccc([N+](=O)[O-])cc2-c2nn[nH]n2)n1,0,0,0,4,-3,0
CC(=NNC(=O)CNC(=O)C(c1ccccc1)c1ccccc1)c1ccco1,·,·,·,1,·,·
